Reference: ChEMBL document CHEMBL4382192, “Discovery of a potent dual ALK and EGFR T790M inhibitor” (Eur J Med Chem, 2017)

Legend:
[1] = Half life in mouse at 2 mg/kg, iv; format: ADME, organism-based; conditions: in vivo
[2] = Tmax in mouse at 10 mg/kg, po; format: ADME, organism-based; conditions: in vivo
[3] = Clearance in mouse at 2 mg/kg, iv; format: ADME, organism-based; conditions: in vivo
[4] = tested on: Tyrosine-protein kinase ABL1 (Homo sapiens), P00519 [F317L]; assay: Binding affinity to human non-phosphorylated ABL1 F317L mutant (S229 to K512 residues) expressed in mammalian expression system assessed as residual binding level at 1 uM by Kinomescan method relative to control
Method in brief: (§1)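 Kinome-wide selectivity panel run by the KINOMEscan method, with the test compound at a single concentration of 1 μM. Wild-type and mutant kinases were profiled in the same screen.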

[5] = biological target: Mitogen-activated protein kinase kinase kinase 5 (Homo sapiens) (UniProt Q99683); assay: Binding affinity to wild-type human partial length ASK1 (E648 to S964 residues) expressed in bacterial expression system assessed as residual binding level at 1 uM by Kinomescan method relative to control
[6] = biological target: Calcium/calmodulin-dependent protein kinase type 1B (Homo sapiens) (UniProt Q6P2M8); assay: Binding affinity to wild-type human partial length CAMK1B (W9 to A311 residues) expressed in mammalian expression system assessed as residual binding level at 1 uM by Kinomescan method relative to control
[7] = biological target: Cyclin-dependent kinase-like 1 (Homo sapiens) (UniProt Q00532); assay: Binding affinity to wild-type human full length CDKL1 (M1 to I358 residues) expressed in mammalian expression system assessed as residual binding level at 1 uM by Kinomescan method relative to control
[8] = biological target: Serine/threonine-protein kinase DCLK2 (Homo sapiens) (UniProt Q8N568); assay: Binding affinity to wild-type human partial length DCAMKL2 (K273 to V664 residues) expressed in bacterial expression system assessed as residual binding level at 1 uM by Kinomescan method relative to control
[9] = biological target: Serine/threonine-protein kinase 17A (Homo sapiens) (UniProt Q9UEE5); assay: Binding affinity to wild-type human partial length DRAK1 (R32 to E363 residues) expressed in bacterial expression system assessed as residual binding level at 1 uM by Kinomescan method relative to control
[10] = biological target: Ephrin type-A receptor 2 (Homo sapiens) (UniProt P29317); assay: Binding affinity to wild-type human partial length EPHA2 (T593 to V891 residues) expressed in bacterial expression system assessed as residual binding level at 1 uM by Kinomescan method relative to control
[11] = biological target: Mitogen-activated protein kinase 6 (Homo sapiens) (UniProt Q16659); assay: Binding affinity to wild-type human partial length ERK3 (M1 to P413 residues) expressed in bacterial expression system assessed as residual binding level at 1 uM by Kinomescan method relative to control
[12] = biological target: Fibroblast growth factor receptor 4 (Homo sapiens) (UniProt P22455); assay: Binding affinity to wild-type human partial length FGFR4 (G402 to E713 residues) expressed in bacterial expression system assessed as residual binding level at 1 uM by Kinomescan method relative to control
[13] = tested on: Receptor-type tyrosine-protein kinase FLT3 (Homo sapiens), P36888 [D835V]; assay: Binding affinity to human partial length FLT3 D835V mutant (V592 to Y969 residues) expressed in bacterial expression system assessed as residual binding level at 1 uM by Kinomescan method relative to control; method in brief: as §1
[14] = biological target: Receptor-type tyrosine-protein kinase FLT3 (Homo sapiens) (UniProt P36888); assay: Binding affinity to wild-type human partial length autoinhibited FLT3 (H564 to Y969 residues) expressed in mammalian expression system assessed as residual binding level at 1 uM by Kinomescan method relative to control
[15] = biological target: Tyrosine-protein kinase HCK (Homo sapiens) (UniProt P08631); assay: Binding affinity to wild-type human full length HCK (M22 to P526 residues) expressed in bacterial expression system assessed as residual binding level at 1 uM by Kinomescan method relative to control
Method in brief: (§2)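 Single-point kinome-wide KINOMEscan binding panel, test compound at 1 μM, run by the provider's standard protocol.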

[16] = biological target: Leukocyte tyrosine kinase receptor (Homo sapiens) (UniProt P29376); assay: Binding affinity to wild-type human partial length LTK (P422 to S744 residues) expressed in bacterial expression system assessed as residual binding level at 1 uM by Kinomescan method relative to control
[17] = biological target: Serine/threonine-protein kinase MRCK alpha (Homo sapiens) (UniProt Q5VT25); assay: Binding affinity to wild-type human partial length MRCKA (L57 to V418 residues) expressed in bacterial expression system assessed as residual binding level at 1 uM by Kinomescan method relative to control
[18] = biological target: Muscle, skeletal receptor tyrosine-protein kinase (Homo sapiens) (UniProt O15146); assay: Binding affinity to wild-type human partial length MUSK (M553 to V869 residues) expressed in bacterial expression system assessed as residual binding level at 1 uM by Kinomescan method relative to control
[19] = biological target: Serine/threonine-protein kinase Nek2 (Homo sapiens) (UniProt P51955); assay: Binding affinity to wild-type human partial length NEK2 (M1 to K309 residues) expressed in bacterial expression system assessed as residual binding level at 1 uM by Kinomescan method relative to control
[20] = biological target: Mitogen-activated protein kinase kinase kinase 14 (Homo sapiens) (UniProt Q99558); assay: Binding affinity to wild-type human partial length NIK (L318 to P947 residues) expressed in mammalian expression system assessed as residual binding level at 1 uM by Kinomescan method relative to control
[21] = biological target: Mitogen-activated protein kinase 12 (Homo sapiens) (UniProt P53778); assay: Binding affinity to wild-type human full length p38-gamma (M1 to L367 residues) expressed in mammalian expression system assessed as residual binding level at 1 uM by Kinomescan method relative to control
[22] = biological target: Platelet-derived growth factor receptor beta (Homo sapiens) (UniProt P09619); assay: Binding affinity to wild-type human partial length PDGFRB (V582 to Y1009 residues) expressed in bacterial expression system assessed as residual binding level at 1 uM by Kinomescan method relative to control
[23] = biological target: Serine/threonine-protein kinase D3 (Homo sapiens) (UniProt O94806); assay: Binding affinity to wild-type human partial length PRKD3 (S543 to E863 residues) expressed in bacterial expression system assessed as residual binding level at 1 uM by Kinomescan method relative to control
[24] = biological target: SRSF protein kinase 2 (Homo sapiens) (UniProt P78362); assay: Binding affinity to wild-type human full length SRPK2 (M1 to S686 residues) expressed in bacterial expression system assessed as residual binding level at 1 uM by Kinomescan method relative to control; method in brief: as §2
[25] = biological target: Tyrosine-protein kinase receptor TYRO3 (Homo sapiens) (UniProt Q06418); assay: Binding affinity to wild-type human partial length TYRO3 (S497 to T814 residues) expressed in bacterial expression system assessed as residual binding level at 1 uM by Kinomescan method relative to control
[26] = biological target: Serine/threonine-protein kinase WNK1 (Homo sapiens) (UniProt Q9H4A3); assay: Binding affinity to wild-type human partial length WNK1 (Q194 to A490 residues) expressed in mammalian expression system assessed as residual binding level at 1 uM by Kinomescan method relative to control

Sequence of Serine/threonine-protein kinase Nek2 (Homo sapiens) (P51955 whole entry, the tested form may be a part): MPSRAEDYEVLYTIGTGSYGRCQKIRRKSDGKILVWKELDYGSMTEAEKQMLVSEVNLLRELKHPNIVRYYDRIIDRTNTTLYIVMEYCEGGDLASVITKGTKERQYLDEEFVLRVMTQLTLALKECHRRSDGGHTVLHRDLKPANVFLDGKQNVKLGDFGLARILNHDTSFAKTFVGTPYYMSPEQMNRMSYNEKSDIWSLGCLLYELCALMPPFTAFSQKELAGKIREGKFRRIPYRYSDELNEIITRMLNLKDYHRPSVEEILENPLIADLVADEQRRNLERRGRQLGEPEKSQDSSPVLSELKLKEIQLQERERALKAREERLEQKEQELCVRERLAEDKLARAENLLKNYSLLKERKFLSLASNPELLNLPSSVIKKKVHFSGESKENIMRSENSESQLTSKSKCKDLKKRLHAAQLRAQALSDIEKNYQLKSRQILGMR
Sequence of Leukocyte tyrosine kinase receptor (Homo sapiens) (P29376 whole entry, the tested form may be a part): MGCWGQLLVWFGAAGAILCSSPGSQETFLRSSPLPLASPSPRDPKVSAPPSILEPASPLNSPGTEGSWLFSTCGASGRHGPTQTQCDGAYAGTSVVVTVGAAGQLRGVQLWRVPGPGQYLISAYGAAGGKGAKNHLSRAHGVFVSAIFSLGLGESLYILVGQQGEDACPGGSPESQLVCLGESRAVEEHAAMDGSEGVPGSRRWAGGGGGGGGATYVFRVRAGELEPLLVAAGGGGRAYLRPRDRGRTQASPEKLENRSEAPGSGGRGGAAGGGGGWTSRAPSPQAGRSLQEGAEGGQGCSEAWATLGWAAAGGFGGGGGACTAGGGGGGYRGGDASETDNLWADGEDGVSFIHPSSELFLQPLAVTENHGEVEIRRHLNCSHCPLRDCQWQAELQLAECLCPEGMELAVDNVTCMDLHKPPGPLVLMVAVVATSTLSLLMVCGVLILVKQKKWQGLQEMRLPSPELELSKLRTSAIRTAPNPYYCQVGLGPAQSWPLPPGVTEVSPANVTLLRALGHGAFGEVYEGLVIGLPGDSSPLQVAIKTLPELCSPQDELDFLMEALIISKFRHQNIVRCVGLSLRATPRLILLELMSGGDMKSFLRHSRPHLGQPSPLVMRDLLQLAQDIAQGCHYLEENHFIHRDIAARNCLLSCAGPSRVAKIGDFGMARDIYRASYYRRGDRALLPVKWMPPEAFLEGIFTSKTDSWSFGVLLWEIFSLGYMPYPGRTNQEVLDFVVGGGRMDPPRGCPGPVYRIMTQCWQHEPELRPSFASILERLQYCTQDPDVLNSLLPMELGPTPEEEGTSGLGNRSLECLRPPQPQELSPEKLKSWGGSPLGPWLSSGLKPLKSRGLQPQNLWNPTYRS
Sequence of Mitogen-activated protein kinase kinase kinase 5 (Homo sapiens) (Q99683 whole entry, the tested form may be a part): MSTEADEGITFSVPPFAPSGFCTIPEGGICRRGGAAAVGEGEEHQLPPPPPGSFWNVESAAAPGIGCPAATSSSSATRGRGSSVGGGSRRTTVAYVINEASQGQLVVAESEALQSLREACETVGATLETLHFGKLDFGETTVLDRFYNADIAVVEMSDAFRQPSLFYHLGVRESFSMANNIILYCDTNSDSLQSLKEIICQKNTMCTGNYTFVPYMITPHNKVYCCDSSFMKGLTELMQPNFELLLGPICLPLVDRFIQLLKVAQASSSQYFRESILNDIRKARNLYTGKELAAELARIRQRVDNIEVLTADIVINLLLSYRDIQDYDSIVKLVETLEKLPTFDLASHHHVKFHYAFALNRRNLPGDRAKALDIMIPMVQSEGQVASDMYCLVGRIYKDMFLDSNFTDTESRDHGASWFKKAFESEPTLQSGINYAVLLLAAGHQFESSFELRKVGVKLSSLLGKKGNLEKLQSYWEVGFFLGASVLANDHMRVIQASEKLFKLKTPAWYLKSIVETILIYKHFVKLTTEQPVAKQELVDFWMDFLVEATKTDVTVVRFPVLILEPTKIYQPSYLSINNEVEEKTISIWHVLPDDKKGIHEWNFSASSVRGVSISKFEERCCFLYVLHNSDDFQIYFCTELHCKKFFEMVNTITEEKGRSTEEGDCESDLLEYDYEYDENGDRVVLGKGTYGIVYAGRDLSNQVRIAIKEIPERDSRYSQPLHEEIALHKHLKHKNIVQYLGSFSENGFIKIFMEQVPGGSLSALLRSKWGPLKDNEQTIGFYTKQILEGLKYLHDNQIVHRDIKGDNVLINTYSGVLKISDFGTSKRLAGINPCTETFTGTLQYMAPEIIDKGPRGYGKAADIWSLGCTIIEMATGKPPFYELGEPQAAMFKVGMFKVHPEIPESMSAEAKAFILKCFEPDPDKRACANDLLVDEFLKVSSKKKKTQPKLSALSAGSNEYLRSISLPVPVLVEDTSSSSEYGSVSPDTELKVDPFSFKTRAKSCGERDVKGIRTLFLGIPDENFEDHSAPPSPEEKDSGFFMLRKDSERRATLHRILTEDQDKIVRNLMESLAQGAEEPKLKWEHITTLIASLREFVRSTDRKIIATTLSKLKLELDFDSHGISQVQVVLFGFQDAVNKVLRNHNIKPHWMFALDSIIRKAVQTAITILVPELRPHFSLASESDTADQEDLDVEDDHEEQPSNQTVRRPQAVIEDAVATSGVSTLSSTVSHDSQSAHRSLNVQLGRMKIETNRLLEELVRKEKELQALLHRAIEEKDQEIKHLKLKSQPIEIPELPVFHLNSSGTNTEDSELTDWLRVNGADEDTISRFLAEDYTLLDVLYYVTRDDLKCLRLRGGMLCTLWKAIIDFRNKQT
Sequence of Calcium/calmodulin-dependent protein kinase type 1B (Homo sapiens) (Q6P2M8 whole entry, the tested form may be a part): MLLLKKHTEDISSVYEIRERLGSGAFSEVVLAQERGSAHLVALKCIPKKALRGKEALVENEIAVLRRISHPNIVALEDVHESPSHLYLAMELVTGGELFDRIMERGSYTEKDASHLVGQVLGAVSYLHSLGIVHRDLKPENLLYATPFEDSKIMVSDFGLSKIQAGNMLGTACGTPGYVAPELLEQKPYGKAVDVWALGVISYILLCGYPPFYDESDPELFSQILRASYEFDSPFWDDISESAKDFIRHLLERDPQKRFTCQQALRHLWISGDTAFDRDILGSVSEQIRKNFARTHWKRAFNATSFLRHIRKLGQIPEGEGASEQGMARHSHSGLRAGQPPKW
Sequence of Mitogen-activated protein kinase 6 (Homo sapiens) (Q16659 whole entry, the tested form may be a part): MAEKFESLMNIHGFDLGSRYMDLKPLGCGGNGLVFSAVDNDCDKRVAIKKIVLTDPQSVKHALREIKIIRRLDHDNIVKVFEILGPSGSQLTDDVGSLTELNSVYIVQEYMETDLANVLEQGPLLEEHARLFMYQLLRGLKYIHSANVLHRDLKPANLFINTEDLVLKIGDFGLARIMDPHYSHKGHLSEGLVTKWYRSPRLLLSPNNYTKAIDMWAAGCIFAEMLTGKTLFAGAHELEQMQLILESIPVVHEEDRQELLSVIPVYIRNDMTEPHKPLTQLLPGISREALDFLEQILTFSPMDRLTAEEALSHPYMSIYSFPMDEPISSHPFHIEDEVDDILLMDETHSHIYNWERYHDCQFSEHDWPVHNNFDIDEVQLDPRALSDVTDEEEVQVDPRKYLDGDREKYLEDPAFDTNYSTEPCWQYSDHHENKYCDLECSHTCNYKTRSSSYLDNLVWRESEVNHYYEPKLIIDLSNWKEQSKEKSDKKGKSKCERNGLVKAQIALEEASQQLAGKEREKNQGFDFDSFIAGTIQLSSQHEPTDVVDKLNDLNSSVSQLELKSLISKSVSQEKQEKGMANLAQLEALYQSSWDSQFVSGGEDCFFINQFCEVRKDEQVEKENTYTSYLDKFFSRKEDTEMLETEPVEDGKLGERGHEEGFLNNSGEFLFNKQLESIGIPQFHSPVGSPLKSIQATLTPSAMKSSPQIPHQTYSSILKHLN
Sequence of SRSF protein kinase 2 (Homo sapiens) (P78362 whole entry, looked up, the tested form may be a part): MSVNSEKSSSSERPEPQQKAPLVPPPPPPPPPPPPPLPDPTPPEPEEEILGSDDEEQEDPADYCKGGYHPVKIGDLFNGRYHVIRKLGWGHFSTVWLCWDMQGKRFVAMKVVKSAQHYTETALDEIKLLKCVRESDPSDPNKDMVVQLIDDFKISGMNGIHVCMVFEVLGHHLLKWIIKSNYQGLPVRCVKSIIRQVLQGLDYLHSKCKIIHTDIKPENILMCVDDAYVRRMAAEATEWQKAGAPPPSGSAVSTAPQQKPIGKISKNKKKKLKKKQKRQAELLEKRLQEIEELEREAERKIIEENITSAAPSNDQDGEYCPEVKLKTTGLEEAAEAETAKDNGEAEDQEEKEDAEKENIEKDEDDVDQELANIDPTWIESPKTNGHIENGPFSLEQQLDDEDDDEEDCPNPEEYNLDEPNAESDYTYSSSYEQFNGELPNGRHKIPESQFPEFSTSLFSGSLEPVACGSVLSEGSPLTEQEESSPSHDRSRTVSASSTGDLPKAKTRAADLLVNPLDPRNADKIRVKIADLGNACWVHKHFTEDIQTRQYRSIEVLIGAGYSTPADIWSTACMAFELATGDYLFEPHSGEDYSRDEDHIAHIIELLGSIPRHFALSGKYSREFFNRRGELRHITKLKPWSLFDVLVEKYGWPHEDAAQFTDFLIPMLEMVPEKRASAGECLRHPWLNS
Sequence of Serine/threonine-protein kinase 17A (Homo sapiens) (Q9UEE5 whole entry, the tested form may be a part): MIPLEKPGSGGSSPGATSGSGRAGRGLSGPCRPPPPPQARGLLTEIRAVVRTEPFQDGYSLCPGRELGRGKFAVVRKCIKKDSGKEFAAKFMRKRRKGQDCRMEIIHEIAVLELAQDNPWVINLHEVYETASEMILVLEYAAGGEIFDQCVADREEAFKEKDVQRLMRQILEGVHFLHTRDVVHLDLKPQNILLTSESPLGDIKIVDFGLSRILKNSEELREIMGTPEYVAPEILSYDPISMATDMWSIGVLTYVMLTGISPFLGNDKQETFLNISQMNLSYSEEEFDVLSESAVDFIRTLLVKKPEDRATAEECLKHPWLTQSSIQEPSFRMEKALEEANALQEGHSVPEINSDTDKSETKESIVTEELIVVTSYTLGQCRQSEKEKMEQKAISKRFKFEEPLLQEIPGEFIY

C=CC(=O)Nc1cc(Nc2ncc(Cl)c(Nc3ccccc3S(=O)(=O)C(C)C)n2)c(OC)cc1N(C)CCN(C)C
half-life [1]: 1.25 h | Tmax [2]: 1.17 h | clearance [3]: 29 mL/min/kg | Activity [4]: 0.8% | Activity [5]: 100% | Activity [6]: 15% | Activity [7]: 58% | Activity [8]: 14% | Activity [9]: 83% | Activity [10]: 75% | Activity [11]: 94% | Activity [12]: 9.6% | Activity [13]: 2.4% | Activity [14]: 85% | Activity [15]: 49% | Activity [16]: 0% | Activity [17]: 97% | Activity [18]: 92% | Activity [19]: 83% | Activity [20]: 91% | Activity [21]: 56% | Activity [22]: 43% | Activity [23]: 0% | Activity [24]: 99% | Activity [25]: 51% | Activity [26]: 100%
